Measured values as given in ChEMBL document CHEMBL1156486, “Discovery and characterization of a novel inhibitor of matrix metalloprotease-13 that reduces cartilage damage in vivo without joint fibroplasia side effects” (J Biol Chem, 2007).
Values after ≈ are worked out from the molar mass of the structure shown. Active and inactive are the calls of the source. The rule behind the calls is not given here.

Tests used:
Stromelysin-1 = Stromelysin-1 (Homo sapiens, UniProt P08254); assay: Inhibition of MMP3 catalytic domain
Procedure, shortened: (§1)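 Buffer: 50 mM Hepes pH 7.0, 10 mM CaCl2, 1 mM DTNB, 0.005% Brij 35, 1% final DMSO. […] Initial rate read as A412 increase at 25 °C. At least triplicate inhibitor titrations. % of control activity fit to a sloped IC50 equation.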

Matrilysin = target: T1, Matrilysin (Homo sapiens, UniProt P09237); assay: Inhibition of MMP7; procedure, shortened: as §1
T1 sequence (P09237 whole entry): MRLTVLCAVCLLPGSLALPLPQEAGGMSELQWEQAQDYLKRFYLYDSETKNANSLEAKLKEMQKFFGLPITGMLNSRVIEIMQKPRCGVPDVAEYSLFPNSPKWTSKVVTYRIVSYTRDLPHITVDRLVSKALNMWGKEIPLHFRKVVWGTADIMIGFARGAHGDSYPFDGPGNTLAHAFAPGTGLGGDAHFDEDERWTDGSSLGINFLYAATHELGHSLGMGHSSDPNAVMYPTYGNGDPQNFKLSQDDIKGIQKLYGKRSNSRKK

[1] = target: Matrix metalloproteinase-14 (Homo sapiens, UniProt P50281); assay: Inhibition of MMP14 catalytic domain; procedure, shortened: as §1
[2] = target: Macrophage metalloelastase (Homo sapiens, UniProt P39900); assay: Inhibition of MMP12 catalytic domain; procedure, shortened: as §1
[3] = target: T2, Matrix metalloproteinase-17 (Homo sapiens, UniProt Q9ULZ9); assay: Inhibition of MMP17 catalytic domain; procedure, shortened: as §1
T2 sequence (Q9ULZ9 whole entry): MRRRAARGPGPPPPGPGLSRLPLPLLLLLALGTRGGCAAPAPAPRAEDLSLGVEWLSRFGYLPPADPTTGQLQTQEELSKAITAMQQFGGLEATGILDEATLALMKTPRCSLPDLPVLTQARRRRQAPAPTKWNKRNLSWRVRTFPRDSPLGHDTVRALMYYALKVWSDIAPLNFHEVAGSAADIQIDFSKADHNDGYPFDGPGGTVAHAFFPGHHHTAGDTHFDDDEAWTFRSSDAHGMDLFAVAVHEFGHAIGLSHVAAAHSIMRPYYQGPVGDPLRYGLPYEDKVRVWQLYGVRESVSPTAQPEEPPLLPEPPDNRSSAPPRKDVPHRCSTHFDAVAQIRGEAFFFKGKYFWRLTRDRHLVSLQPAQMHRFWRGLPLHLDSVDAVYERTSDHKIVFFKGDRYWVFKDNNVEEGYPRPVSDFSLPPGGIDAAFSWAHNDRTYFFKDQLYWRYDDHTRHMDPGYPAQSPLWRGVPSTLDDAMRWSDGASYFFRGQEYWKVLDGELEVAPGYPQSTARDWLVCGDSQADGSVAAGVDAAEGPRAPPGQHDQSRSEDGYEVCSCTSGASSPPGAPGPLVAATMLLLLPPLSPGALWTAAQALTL

Collagenase 3 = Collagenase 3 (Homo sapiens, UniProt P45452)
Interstitial collagenase = target: T3, Interstitial collagenase (Homo sapiens, UniProt P03956); assay: Inhibition of MMP1
T3 sequence (P03956 whole entry): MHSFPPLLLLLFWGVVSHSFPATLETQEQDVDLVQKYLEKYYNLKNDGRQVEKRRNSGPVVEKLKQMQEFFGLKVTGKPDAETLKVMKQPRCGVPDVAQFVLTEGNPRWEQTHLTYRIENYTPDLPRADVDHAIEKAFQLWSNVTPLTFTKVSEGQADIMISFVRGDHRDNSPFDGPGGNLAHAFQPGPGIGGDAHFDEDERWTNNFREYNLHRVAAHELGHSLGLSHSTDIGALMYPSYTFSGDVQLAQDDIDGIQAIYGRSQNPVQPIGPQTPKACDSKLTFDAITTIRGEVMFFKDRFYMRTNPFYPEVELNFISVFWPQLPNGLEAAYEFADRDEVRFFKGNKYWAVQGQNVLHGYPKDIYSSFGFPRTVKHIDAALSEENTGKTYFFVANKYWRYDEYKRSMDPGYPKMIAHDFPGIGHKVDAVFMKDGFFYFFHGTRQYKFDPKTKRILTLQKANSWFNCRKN

[4] = target: 72 kDa type IV collagenase (Homo sapiens, UniProt P08253); assay: Inhibition of MMP2
Neutrophil collagenase = Neutrophil collagenase (Homo sapiens, UniProt P22894); assay: Inhibition of MMP8 catalytic domain
[5] = target: Matrix metalloproteinase-9 (Homo sapiens, UniProt P14780); assay: Inhibition of MMP9
[6] = target: T4, A disintegrin and metalloproteinase with thrombospondin motifs 4 (Homo sapiens, UniProt O75173); assay: Inhibition of human ADAMTS4 assessed as cleavage of aggrecan substrate
T4 sequence (O75173 whole entry): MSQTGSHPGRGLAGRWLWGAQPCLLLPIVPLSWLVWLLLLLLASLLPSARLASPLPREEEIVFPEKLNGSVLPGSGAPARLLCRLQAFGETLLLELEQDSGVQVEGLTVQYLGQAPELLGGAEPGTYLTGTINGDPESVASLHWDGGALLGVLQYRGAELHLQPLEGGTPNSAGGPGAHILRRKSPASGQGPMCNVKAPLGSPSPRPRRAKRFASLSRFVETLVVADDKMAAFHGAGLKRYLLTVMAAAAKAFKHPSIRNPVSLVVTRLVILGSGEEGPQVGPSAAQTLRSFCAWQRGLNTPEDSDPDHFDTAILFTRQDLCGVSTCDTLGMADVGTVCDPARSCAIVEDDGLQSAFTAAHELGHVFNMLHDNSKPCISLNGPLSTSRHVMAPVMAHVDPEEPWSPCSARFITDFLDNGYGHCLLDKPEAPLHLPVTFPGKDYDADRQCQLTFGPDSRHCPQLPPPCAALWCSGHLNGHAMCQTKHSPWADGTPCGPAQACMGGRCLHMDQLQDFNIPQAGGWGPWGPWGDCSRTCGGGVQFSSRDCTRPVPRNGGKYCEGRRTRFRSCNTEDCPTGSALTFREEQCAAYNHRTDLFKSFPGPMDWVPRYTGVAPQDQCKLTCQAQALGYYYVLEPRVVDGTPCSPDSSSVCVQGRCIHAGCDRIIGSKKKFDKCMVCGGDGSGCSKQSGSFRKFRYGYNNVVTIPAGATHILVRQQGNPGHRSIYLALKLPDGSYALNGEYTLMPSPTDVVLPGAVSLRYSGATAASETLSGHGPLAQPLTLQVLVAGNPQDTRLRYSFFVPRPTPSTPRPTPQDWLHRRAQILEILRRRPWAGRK
Procedure, shortened: (§2)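 Isolated human enzyme with native aggrecan as substrate. Cleavage quantified using the BC-3 neoepitope antibody.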

[7] = target: T5, A disintegrin and metalloproteinase with thrombospondin motifs 5 (Homo sapiens, UniProt Q9UNA0); assay: Inhibition of human ADAMTS5 assessed as cleavage of aggrecan substrate; procedure, shortened: as §2
T5 sequence (Q9UNA0 whole entry): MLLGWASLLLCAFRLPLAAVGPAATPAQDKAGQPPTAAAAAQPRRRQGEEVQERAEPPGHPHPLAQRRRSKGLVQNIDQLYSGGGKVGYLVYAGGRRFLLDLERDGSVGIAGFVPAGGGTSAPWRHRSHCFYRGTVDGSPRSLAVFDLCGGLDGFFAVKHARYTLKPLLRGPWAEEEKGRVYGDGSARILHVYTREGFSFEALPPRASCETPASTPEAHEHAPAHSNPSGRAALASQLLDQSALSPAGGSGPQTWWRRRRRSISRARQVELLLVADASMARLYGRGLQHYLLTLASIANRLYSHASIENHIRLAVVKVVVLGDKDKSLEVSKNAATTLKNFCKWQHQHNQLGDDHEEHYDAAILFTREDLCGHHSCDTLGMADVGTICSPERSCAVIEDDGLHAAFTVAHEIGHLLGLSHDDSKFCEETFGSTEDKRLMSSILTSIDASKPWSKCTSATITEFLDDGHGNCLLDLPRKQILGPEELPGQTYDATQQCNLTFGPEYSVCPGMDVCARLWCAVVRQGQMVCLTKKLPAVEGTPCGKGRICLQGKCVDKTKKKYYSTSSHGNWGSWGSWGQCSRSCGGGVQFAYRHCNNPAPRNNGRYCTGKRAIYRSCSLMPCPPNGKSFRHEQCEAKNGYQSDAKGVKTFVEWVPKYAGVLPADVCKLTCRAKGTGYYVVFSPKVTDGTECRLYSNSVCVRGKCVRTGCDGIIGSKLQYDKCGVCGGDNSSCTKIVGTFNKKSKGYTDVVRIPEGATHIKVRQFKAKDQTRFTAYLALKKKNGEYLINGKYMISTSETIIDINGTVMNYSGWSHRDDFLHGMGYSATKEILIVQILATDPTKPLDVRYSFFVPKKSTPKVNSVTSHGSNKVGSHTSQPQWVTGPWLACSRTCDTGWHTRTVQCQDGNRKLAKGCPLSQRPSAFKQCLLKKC

[8] = Solubility in phosphate buffer at pH 7.5; format: physicochemical
[9] = Solubility in phosphate buffer at pH 6.5; format: physicochemical
[10] = Solubility in phosphate buffer at pH 6; format: physicochemical
Cartilage tissue = assay: Inhibition of IL1alpha and oncostatin M-stimulated hydroxyproline release from bovine nasal cartilage; format: functional, tissue-based; conditions: Bos taurus
Procedure, shortened: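 Bovine nasal cartilage explants (1 × 3 mm, 9 per group) cultured 2 weeks with interleukin-1 (50 ng/ml) plus oncostatin M (50 ng/ml), with vehicle or up to 10 µM inhibitor. Medium refreshed twice weekly and pooled for hydroxyproline assay; remaining cartilage papain-digested and its hydroxyproline measured. IC50 taken from a plot of inhibition of cartilage degradation; means ± S.E.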

Oryctolagus cuniculus [11] = assay: Inhibition of cartilage damage in New Zealand white rabbit osteoarthritis model assessed as reduction of cartilage lesion on tibial plateau at 30 mg/kg, po twice daily after 5 weeks relative to control; format: functional; set-up: scale not given: the % may be the effect or the level left
Procedure, shortened: (§3)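 Oral dosing 30 mg/kg or vehicle twice daily from day 1 post-op for 5 weeks. Joints removed, stained with India ink; two-dimensional lesion areas on tibial plateaus and femoral condyles measured; means ± S.E., compared to vehicle.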

Rattus norvegicus [12] = assay: Inhibition of human MMP13-induced type 2 collagen degradation in rat cartilage damage model assessed as type2 collagen neoepitope biomarker level at 0.1 mg/kg, po by enzyme-linked immunosorbent assay; format: functional, organism-based; set-up: dose 0.1 mg/kg
Procedure, shortened: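 Rats (12 per group) dosed orally with vehicle or various doses; 3 h later knees injected intra-articularly with 12 µg activated full-length human MMP13. Sacrifice 2 h after injection; synovial space lavaged twice with 80 µl saline. Type II collagen neoepitope in lavage quantified by ELISA.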

Oryctolagus cuniculus [13] = assay: Inhibition of cartilage damage in New Zealand white rabbit osteoarthritis model assessed as reduction of cartilage lesion on femoral condyles at 30 mg/kg, po twice daily after 5 weeks relative to control; format: functional, Condyle; set-up: scale not given: the % may be the effect or the level left; procedure, shortened: as §3
[14] = Plasma concentration in New Zealand white rabbit osteoarthritis model at 30 mg/kg, po twice daily after 5 weeks; format: ADME, organism-based, Oryctolagus cuniculus; set-up: dose 30 mg/kg, route oral
[15] = AUC (0 to 24 hrs) in New Zealand white rabbit osteoarthritis model at 30 mg/kg, po twice daily after 5 weeks; format: ADME, organism-based, Oryctolagus cuniculus; set-up: time < 24 hr, dose 30 mg/kg, route oral; conditions: in vivo
[16] = AUC (0 to 24 hrs) in Sprague-Dawley rat model of musculoskeletal syndrome side effect at 2000 mg/kg/day, po after 14 days; format: ADME, organism-based; set-up: time < 24 hr, dose 2000 mg/kg/day, route oral; conditions: in vivo
[17] = Drug level in Sprague-Dawley rat model of musculoskeletal syndrome side effect at 2000 mg/kg/day, po after 14 days; format: ADME, organism-based; set-up: route oral; conditions: in vivo
Rattus norvegicus [18] = assay: Toxicity in Sprague-Dawley rat model of musculoskeletal syndrome side effect assessed as induction of joint fibroplasia at 2000 mg/kg/day, po after 14 days; format: organism-based; set-up: route oral; conditions: in vivo, 336 h
Procedure, shortened: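 Sprague-Dawley rats (6/sex) given vehicle or 2000 mg/kg/day orally for 14 days; a non-selective hydroxamate MMP inhibitor at 2000 mg/kg/day as positive control. Calcaneon tendon and femorotibial, tibiotarsal, humeroradial joints taken bilaterally; femorotibial joints formalin-fixed, decalcified, H&E-stained, examined by light microscopy for fibroplasia.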

[19] = test system: O=C(OCc1ccccc1)c1cn2c(=O)n(Cc3ccccc3)c(=O)cc2s1; conditions: Homo sapiens

Macrophage metalloelastase, sequence (P39900 whole entry, the tested form may be a part): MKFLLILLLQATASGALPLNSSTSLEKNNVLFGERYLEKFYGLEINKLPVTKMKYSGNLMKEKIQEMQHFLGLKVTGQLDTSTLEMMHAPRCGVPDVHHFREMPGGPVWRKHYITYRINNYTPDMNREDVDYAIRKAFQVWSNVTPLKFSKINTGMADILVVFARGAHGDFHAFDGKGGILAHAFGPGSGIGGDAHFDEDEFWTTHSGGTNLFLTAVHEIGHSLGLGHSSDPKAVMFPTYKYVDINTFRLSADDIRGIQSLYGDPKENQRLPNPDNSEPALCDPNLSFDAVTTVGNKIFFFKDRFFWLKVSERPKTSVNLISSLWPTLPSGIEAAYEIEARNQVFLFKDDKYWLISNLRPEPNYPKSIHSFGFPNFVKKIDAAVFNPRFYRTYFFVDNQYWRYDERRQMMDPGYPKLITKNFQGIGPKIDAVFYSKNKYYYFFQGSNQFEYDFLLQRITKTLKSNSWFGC
Stromelysin-1, sequence (P08254 whole entry, the tested form may be a part): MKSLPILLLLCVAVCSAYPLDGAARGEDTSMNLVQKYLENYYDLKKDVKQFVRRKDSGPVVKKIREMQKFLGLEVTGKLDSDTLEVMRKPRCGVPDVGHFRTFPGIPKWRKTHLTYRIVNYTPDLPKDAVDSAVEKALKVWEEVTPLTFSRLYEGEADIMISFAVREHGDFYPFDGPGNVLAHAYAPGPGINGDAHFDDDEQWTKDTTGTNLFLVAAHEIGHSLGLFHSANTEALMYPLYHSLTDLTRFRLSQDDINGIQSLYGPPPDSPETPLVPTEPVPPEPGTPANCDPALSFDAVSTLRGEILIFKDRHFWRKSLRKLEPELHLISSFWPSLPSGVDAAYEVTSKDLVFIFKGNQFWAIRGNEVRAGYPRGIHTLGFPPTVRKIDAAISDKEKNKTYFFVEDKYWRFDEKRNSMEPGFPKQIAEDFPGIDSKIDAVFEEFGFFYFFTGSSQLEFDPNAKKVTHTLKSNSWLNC
Neutrophil collagenase, sequence (P22894 whole entry, the tested form may be a part): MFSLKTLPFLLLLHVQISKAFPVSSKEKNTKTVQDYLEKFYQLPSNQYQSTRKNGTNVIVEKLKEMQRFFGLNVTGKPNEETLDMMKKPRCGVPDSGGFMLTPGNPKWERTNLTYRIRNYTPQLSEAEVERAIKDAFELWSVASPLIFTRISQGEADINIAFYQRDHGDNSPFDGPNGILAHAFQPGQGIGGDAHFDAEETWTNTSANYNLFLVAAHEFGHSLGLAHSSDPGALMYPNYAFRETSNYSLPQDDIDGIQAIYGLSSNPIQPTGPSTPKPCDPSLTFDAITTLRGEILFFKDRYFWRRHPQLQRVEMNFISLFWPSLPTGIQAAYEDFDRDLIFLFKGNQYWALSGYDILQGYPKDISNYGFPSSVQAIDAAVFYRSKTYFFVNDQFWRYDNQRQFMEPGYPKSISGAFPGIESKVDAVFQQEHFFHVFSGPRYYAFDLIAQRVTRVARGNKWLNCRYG
Matrix metalloproteinase-9, sequence (P14780 whole entry): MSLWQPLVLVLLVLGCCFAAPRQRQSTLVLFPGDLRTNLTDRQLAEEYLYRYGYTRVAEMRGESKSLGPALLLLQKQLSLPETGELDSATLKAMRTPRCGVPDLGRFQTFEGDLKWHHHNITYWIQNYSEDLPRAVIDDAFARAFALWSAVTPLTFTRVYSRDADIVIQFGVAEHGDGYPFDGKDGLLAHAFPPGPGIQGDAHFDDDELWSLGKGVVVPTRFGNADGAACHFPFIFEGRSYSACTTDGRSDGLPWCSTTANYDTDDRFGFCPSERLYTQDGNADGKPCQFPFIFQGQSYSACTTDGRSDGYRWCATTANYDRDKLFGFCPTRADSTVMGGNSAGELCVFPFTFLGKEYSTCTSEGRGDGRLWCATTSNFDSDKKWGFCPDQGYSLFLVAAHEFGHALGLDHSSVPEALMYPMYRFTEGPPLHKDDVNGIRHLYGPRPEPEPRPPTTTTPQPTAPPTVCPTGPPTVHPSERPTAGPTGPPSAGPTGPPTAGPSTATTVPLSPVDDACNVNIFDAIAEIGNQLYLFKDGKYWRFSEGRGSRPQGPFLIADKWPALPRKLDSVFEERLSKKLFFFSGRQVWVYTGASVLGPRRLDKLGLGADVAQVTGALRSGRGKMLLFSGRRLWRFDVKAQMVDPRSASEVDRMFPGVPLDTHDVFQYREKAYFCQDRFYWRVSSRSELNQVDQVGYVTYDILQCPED
72 kDa type IV collagenase, sequence (P08253 whole entry, the tested form may be a part): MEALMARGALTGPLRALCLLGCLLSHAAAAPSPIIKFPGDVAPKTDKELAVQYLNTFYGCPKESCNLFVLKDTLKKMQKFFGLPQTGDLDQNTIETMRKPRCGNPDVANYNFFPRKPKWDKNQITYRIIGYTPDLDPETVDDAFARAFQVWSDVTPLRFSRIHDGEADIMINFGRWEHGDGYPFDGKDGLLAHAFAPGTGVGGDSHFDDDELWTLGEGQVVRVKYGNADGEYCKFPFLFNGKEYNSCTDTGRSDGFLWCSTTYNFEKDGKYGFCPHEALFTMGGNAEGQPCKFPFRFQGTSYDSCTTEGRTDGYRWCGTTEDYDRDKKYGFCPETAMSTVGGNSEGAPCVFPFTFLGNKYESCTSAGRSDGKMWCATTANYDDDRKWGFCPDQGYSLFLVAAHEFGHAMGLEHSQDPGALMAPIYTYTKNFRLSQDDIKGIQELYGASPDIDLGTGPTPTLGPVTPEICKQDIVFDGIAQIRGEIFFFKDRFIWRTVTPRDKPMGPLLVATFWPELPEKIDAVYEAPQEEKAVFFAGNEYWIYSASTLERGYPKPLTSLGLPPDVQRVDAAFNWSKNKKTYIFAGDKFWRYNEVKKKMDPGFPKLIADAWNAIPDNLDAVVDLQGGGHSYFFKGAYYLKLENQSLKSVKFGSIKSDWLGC

Compound	IC50 (Stromelysin-1) [µM]	IC50 (Matrilysin) [µM]	IC50 [1] [µM]	IC50 [2] [µM]	IC50 [3] [µM]	IC50 (Interstitial collagenase) [µM]	IC50 [4] [µM]	IC50 (Neutrophil collagenase) [µM]	IC50 [5] [µM]	AUC at 336 h [17] [ng·h/mL]	Activity (Rattus norvegicus [18])	other results
CNC(=O)[C@H](Cc1c[nH]c2ccccc12)NC(=O)[C@@H](CC(=O)NO)CC(C)C [ILOMASTAT]	0.007	0.033	0.0047	0.0051	0.0034							IC50 (Collagenase 3): 5.2 nM
Cn1c(=O)n(Cc2ccc(C(=O)O)cc2)c(=O)c2cc(C#CCc3ccccc3)ccc21	> 30	> 30	> 30	> 100	> 30	> 30	> 30	> 100	> 100	30000	Non-toxic	IC50 [6]: > 25 µM; IC50 [7]: > 25 µM; solubility [8]: < 3 µM; solubility [9]: < 3 µM; solubility [10]: 20 µM (≈ 8.49 µg/mL); IC50 (Cartilage tissue): 1300 nM; Activity (Oryctolagus cuniculus [11]): 68%; Activity (Rattus norvegicus [12]): Active; Activity (Oryctolagus cuniculus [13]): 51%; AUC at 840 h [14]: 200 µg·h/mL; AUC at 24 h [15]: 6000 ng·h/mL; AUC at 24 h [16]: 1010 µg·h/mL
CC(C)[C@@H](NS(=O)(=O)c1ccc(-c2ccc(Br)cc2)cc1)C(=O)NO										94000	Toxic	
Collagenase 3 (Homo sapiens) (from UniProt P45452)												Km [19]: 48 µM
O=C(OCc1ccccc1)c1cn2c(=O)n(Cc3ccccc3)c(=O)cc2s1	> 100	> 100	> 100	> 100	> 100	> 100	> 100	> 100	> 100			
